Data: article PMC3629956 (Molecular imaging and biology : MIB : the official …, 2012)
Where a SMILES comes first, the peptide text is derived from it. Bridges are numbered along the chain shown (N, C = ends). The star is where a group is joined. DOTA = O=C(O)CN1CCN(CC(=O)O)CCN(CC(=O)*)CCN(CC(=O)O)CC1

How the values were obtained:
[1] = test system: U87MG human glioblastoma cells; assay: Cell efflux; type: cell-based; settings: after 2 h efflux incubation
In short: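 Cells seeded at 2.5×10^5/well 24 h ahead, then loaded with 370 kBq/well radiotracer for 2 h at 37°C to allow internalization. After two PBS washes, cells were kept in culture medium for 15, 30, 60 and 120 min, washed three times with PBS and detached with 0.25% trypsin/0.02% EDTA. Cell-bound activity was gamma counted and expressed as % of added dose after decay correction. Two experiments, triplicate wells.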

in vivo = settings: female, athymic nude, mouse, 7.4 MBq, total radioactivity
[2] = type: physicochemical; settings: pH 7.4
Probe stability in PBS = type: physicochemical; settings: PBS pH 7.4, 37°C, 3.7 MBq in 0.5 mL, HPLC
In short: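 Radiolabeled peptide (3.7 MBq) was added to 0.5 mL PBS and held at 37°C for 1, 6 and 24 h. At each time an aliquot was taken and radiochemical purity was measured by radio-HPLC on a C18 reversed-phase column, with UV at 214/254 nm. Results are given as % intact tracer.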

NCCCC[C@@H]1NC(=O)[C@@H]2CCCN2C(=O)[C@H](CC(N)=O)NC(=O)[C@H](CO)NC(=O)[C@H](CC(N)=O)NC(=O)CNC(=O)[C@@H](NC(=O)CN2CCN(CC(=O)O)CCN(CC(=O)O)CCN(CC(=O)O)CC2)CSSC[C@@H](C(N)=O)NC(=O)[C@H](CO)NC1=O [^64Cu-DOTA-GX1, metal not drawn] ({DOTA}-CGNSNPKSC-NH2; disulfide 1-9; N-terminus and C-terminus assumed)
radioactivity still associated with the cells [1]: 76%
tissue uptake at 24 h (in vivo; U87MG tumor uptake (biodistribution)): 6.46 ± 0.29 %ID/g
tissue uptake at 24 h (in vivo; liver uptake (biodistribution)): 5.03 ± 0.14 %ID/g
octanol/water partition coefficient (log P) [2]: −2.42±0.003
percentage of intact tracer in PBS (Probe stability in PBS; 6 h incubation): more than 95%
percentage of intact tracer in PBS (Probe stability in PBS; 24 h incubation): more than 91%
